Converted amounts (≈) assume the structure as drawn. The source made the active and inactive calls.
What was measured:
Cryptococcus neoformans [1] = experiment: Antifungal activity against Cryptococcus neoformans ATCC 24067 after 72 hrs by NCCLS M27A method; format: functional; details: ATCC 24067, 72 h
Cryptococcus neoformans [2] = experiment: Inhibition of melanin formation in Cryptococcus neoformans ATCC 24067 at =<0.5 times MIC after 10 days by plating assay; format: functional, organism-based
Outline: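 Strain 24067 yeast grown on minimal-medium agar plates containing 1 mM L-dopa, with or without drug, 10 days at 30°C. Read-out was visual dark pigmentation of colonies and of surrounding agar from secreted laccase. Plates run in triplicate, experiment performed twice.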

Cryptococcus neoformans [3] = experiment: Inhibition of melanin formation in Cryptococcus neoformans ATCC 24067 at 0.25 times MIC coincubated with L-dopa for 7 days by dry-weight measurement; format: functional; set-up: scale not given: the % may be the effect or the level left
Outline: (§1)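 5 x 10^4 yeasts grown in 50 ml minimal medium + 1 mM L-dopa ± drug (0.25 or 0.5 MIC) at 30°C, 150 rpm, for 7 days. Melanin "ghosts" were isolated by cell-wall lysing enzymes (10 mg/ml, overnight 30°C), proteinase K (1 mg/ml, SDS buffer pH 7.8, 37°C overnight) and boiling 6 M HCl for 1 h. They were then lyophilized and weighed.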

Cryptococcus neoformans [4] = experiment: Inhibition of melanin formation in Cryptococcus neoformans ATCC 24067 at 0.5 times MIC coincubated with L-dopa for 7 days by dry-weight measurement; format: functional; set-up: scale not given: the % may be the effect or the level left; outline: as §1
Cryptococcus neoformans [5] = experiment: Reduction in LAC1 gene expression in Cryptococcus neoformans ATCC 24067 at 0.25 to 0.5 times MIC after 7 days by qRT-PCR relative to control; format: functional; set-up: scale not given: the % may be the effect or the level left
Outline: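 Cells grown 7 days at 30°C on foil-covered minimal-medium agar + 1 mM L-dopa ± drug (0.25 or 0.5 MIC). Total RNA was DNase-treated and reverse transcribed, then LAC1 was measured by real-time PCR (40 cycles, 55°C annealing) with melting curve. Expression was normalized to ACT1 using the threshold-cycle method.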

Cryptococcus neoformans [6] = experiment: Inhibition of intact recombinant Cryptococcus neoformans ATCC 24067 laccase-mediated ABTS oxidation at 0.5 times MIC after 2 hrs
Outline: (§2)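 Yeasts grown 72 h at 30°C in asparagine medium with glucose, then 36 h without glucose. Intact cells were used at 1 x 10^8/ml in PBS ± voriconazole. Alternatively, bead-beaten cytoplasmic extracts in 0.1 M Na2HPO4 with protease inhibitor were used. ABTS 1 mM final, 30°C for 2 h; cells removed and A420 read against a no-ABTS baseline. Rhus laccase (1 U/ml) served as positive control. Run twice.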

[7] = system: Toxicodendron vernicifluum; experiment: Inhibition of cytoplasmic extract of recombinant Rhus vernificera laccase-mediated ABTS oxidation at 0.5 times MIC after 2 hrs; outline: as §2
Cryptococcus neoformans [8] = experiment: Increase in phagocytosis of Cryptococcus neoformans ATCC 24067 by mouse J774.16 cells at 0.25 to 0.5 times MIC; format: functional, organism-based
Outline: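 Yeasts (5 x 10^4 in 25 ml minimal medium + 1 mM L-dopa, 0.25 or 0.5 MIC drug, 30°C, 150 rpm) sampled on days 3, 5 and 7. They were PBS-washed and added 1:1 to J774.16 macrophages with 10 µg/ml mAb 18B7 for 2 h at 37°C. Monolayers were washed, methanol-fixed and Giemsa-stained. Index is internalized yeasts per macrophage, from 3 wells × 3 fields (~100 macrophages each) at x400.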

[9] = system: Toxicodendron vernicifluum; experiment: Inhibition of Rhus vernificera recombinant laccase-mediated ABTS oxidation
Outline: (§3)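 Commercial Rhus vernificera laccase incubated with voriconazole, varying concentrations of either enzyme or drug, in PBS. ABTS 1 mM final, 30°C for 2 h, with absorbance read at 420 nm.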

[10] = system: Toxicodendron vernicifluum; experiment: Inhibition of recombinant Rhus vernificera laccase-mediated ABTS oxidation measured as inhibition activity with respect to decrease in enzyme concentration from 1 to 0.001 U/mL at 1 ug/ml; outline: as §3
Cryptococcus neoformans [11] = experiment: Antifungal activity against Cryptococcus neoformans ATCC 24067 assessed as effect on growth rate at 0.25 to 0.5 times MIC; format: functional, organism-based
Outline: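 C. neoformans 24067 grown at 30°C in minimal medium with L-dopa, with drug at several sub-MIC levels up to 0.5 MIC. Inoculum was 5 x 10^4 cells in 50 ml per concentration, with growth followed over time.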

SMILES	MIC (Cryptococcus neoformans [1]) [µg/mL]	Activity (Cryptococcus neoformans [3]) [%]	Activity (Cryptococcus neoformans [4]) [%]	Activity (Cryptococcus neoformans [5])	other results
CC[C@H](C)C[C@H](C)CCCCCCCCC(=O)N[C@H]1C[C@@H](O)[C@@H](NCCN)NC(=O)[C@@H]2[C@@H](O)CCN2C(=O)[C@H]([C@H](O)CCN)NC(=O)[C@H]([C@H](O)[C@@H](O)c2ccc(O)cc2)NC(=O)[C@@H]2C[C@@H](O)CN2C(=O)[C@H]([C@@H](C)O)NC1=O [CASPOFUNGIN]	8 (≈ 7.32 µM)				
CCC(C)n1ncn(-c2ccc(N3CCN(c4ccc(OCC5COC(Cn6cncn6)(c6ccc(Cl)cc6Cl)O5)cc4)CC3)cc2)c1=O (stereo not drawn) [ITRACONAZOLE]	< 0.625				
C[C@@H]1[C@H](O)[C@@H](C)/C=C/C=C/C=C/C=C/C=C/C=C/C=C/[C@H](O[C@@H]2O[C@H](C)[C@@H](O)[C@H](N)[C@@H]2O)C[C@@H]2O[C@](O)(C[C@@H](O)C[C@@H](O)[C@H](O)CC[C@@H](O)C[C@@H](O)CC(=O)O[C@H]1C)C[C@H](O)[C@H]2C(=O)O [AMPHOTERICIN B]	0.125 (≈ 0.135 µM)				Activity (Cryptococcus neoformans [2]): inactive
C[C@@H](c1ncncc1F)[C@](O)(Cn1cncn1)c1ccc(F)cc1F [VORICONAZOLE]	0.015 (≈ 0.0429 µM)	82.1	94.5	40%	Activity (Cryptococcus neoformans [6]): Active; Activity [7]: Active; Activity (Cryptococcus neoformans [8]): Active; Activity [9]: Dose-dependent effect; Activity [10]: Active; Activity (Cryptococcus neoformans [11]): inactive
OC(Cn1cncn1)(Cn1cncn1)c1ccc(F)cc1F [FLUCONAZOLE]	1 (≈ 3.27 µM)	2.7	17.3	inactive	
